Data as given in ChEMBL document CHEMBL1275434, “In vitro evaluation of CBR-2092, a novel rifamycin-quinolone hybrid antibiotic: studies of the mode of action in Staphylococcus aureus” (Antimicrob Agents Chemother, 2008).
Values after ≈ are worked out from the molar mass of the structure shown. Active and inactive are the calls of the source. The calls are words filed in the database; no cut-off is given here.

Tests used:
Staphylococcus aureus [1] = assay: Activity at Staphylococcus aureus wild-type DNA topoisomerase 4 subunit ParC
How it was run: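 Recombinant S. aureus topoisomerase IV (wild-type ParC with ParE; specific activity 25 to 30 U per μg). Stopped with SDS/proteinase K. Linear DNA quantified on gel; CC50 is the mean of two or more assays.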

Staphylococcus aureus [2] = assay: Activity at Staphylococcus aureus DNA topoisomerase 4 subunit ParC S80F mutant
Staphylococcus aureus [3] = assay: Activity at Staphylococcus aureus wild-type GyrA
How it was run: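 Recombinant S. aureus gyrase (wild-type GyrA with His-tagged GyrB; 250 U per μg). SDS/proteinase K stop. Gel quantitation of linear cleavage product gave CC50, the mean of two or more assays.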

[4] = tested on: DNA gyrase subunit A (Staphylococcus aureus), P20831 [S84L]; assay: Activity at Staphylococcus aureus wild-type GyrA S84L mutant
Staphylococcus aureus [5] = assay: Antimicrobial activity against Staphylococcus aureus CB190 by broth microdilution method; format: functional
Staphylococcus aureus [6] = assay: Antimicrobial activity against Staphylococcus aureus CB811 harboring quinolone-resistant gyrA S84L mutant gene by broth microdilution method; format: functional
How it was run: (§1)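 CLSI broth microdilution MIC in cation-adjusted Mueller-Hinton (MHII) broth supplemented with 0.002% (vol/vol) polysorbate 80, included to limit compound loss to plastic surfaces.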

Staphylococcus aureus [7] = assay: Antimicrobial activity against Staphylococcus aureus CB808 harboring quinolone-resistant parC S80F mutant gene by broth microdilution method; format: functional; how it was run: as §1
Staphylococcus aureus [8] = assay: Antimicrobial activity against Staphylococcus aureus CB814 harboring fluoroquinolone-resistant gyrA S84L and parC S80F mutant genes by broth microdilution method; format: functional; how it was run: as §1
Staphylococcus aureus [9] = assay: Antimicrobial activity against Staphylococcus aureus CB370 harboring rifampin-resistant rpoB H481Y mutant gene by broth microdilution method; format: functional; how it was run: as §1
Staphylococcus aureus [10] = assay: Antimicrobial activity against Staphylococcus aureus CB812 harboring rpo B H481Y and gyrA S84L mutant genes by broth microdilution method; format: functional; how it was run: as §1
Staphylococcus aureus [11] = assay: Antimicrobial activity against Staphylococcus aureus CB809 harboring rpoB H481Y and parC S80F mutant genes by broth microdilution method
Staphylococcus aureus [12] = assay: Antimicrobial activity against Staphylococcus aureus CB815 harboring rpoB H481Y, gyrA S84L and parC S80F mutant genes by broth microdilution method
Staphylococcus aureus [13] = assay: Antimicrobial activity against Staphylococcus aureus CB1884; format: functional
Staphylococcus aureus [14] = assay: Antimicrobial activity against Staphylococcus aureus CB370 harboring rpoB H481Y mutant gene; format: functional
Staphylococcus aureus [15] = assay: Antimicrobial activity against Staphylococcus aureus CB814 harboring […] and parC S80F mutant genes; format: functional
Staphylococcus aureus [16] = assay: Antimicrobial activity against Staphylococcus aureus CB1952 harboring rpoB S486L, gyrA […], gyrA E88Q, gyrA G532S, parC S80F, parC E84L mutant genes selected after CBR-2092 exposure for 21 days; format: functional; settings: CB1952, 504 h
Staphylococcus aureus [17] = assay: Antimicrobial activity against Staphylococcus aureus CB815 harboring rpoB H481Y, gyrA […] and parC S80F mutant genes; format: functional
Staphylococcus aureus [18] = assay: Antimicrobial activity against Staphylococcus aureus CB1953 harboring rpoB H481Y, gyrA S84L, gyrA V598I, parC S80F, parC R570H mutant genes selected after CBR-2092 exposure for 7 days; format: functional; settings: CB1953, 168 h
Staphylococcus aureus [19] = assay: Antimicrobial activity against Staphylococcus aureus CB1954 harboring rpoB H481Y, gyrA S84L, K809 deficient gyrA, parC S80F, parC A523D mutant genes selected after CBR-2092 exposure for 7 days; format: functional; settings: CB1954, 168 h; how it was run: as §1
Staphylococcus aureus [20] = assay: Antimicrobial activity against Staphylococcus aureus CB1947 harboring rpoB H481Y, gyrA S84L, E697 deficient gyrA, parC G167V mutant genes selected after CBR-2092 exposure for 20 days; settings: CB1947, 480 h
Staphylococcus aureus [21] = assay: Antimicrobial activity against Staphylococcus aureus CB1887 harboring rpoB R484H, L520 deficient gyrA, […], R236 duplicated parC and parC H103Y mutant genes selected after ABT-719 exposure for 20 days; format: functional; settings: CB1887, 480 h
Staphylococcus aureus [22] = assay: Inhibition of DNA synthesis in Staphylococcus aureus CB190 assessed as decrease in [methyl-3H]thymidine incorporation at 2 ug/ml; format: functional, organism-based
Staphylococcus aureus [23] = assay: Inhibition of RNA synthesis in Staphylococcus aureus CB190 assessed as decrease in [5,6-3H]uridine incorporation at 2 ug/ml; format: functional, organism-based
Staphylococcus aureus [24] = assay: Inhibition of protein synthesis in Staphylococcus aureus CB190 assessed as decrease in L-[3,4,5-3H]leucine incorporation at 2 ug/ml; format: functional, organism-based
Staphylococcus aureus [25] = assay: Inhibition of cell wall synthesis in Staphylococcus aureus CB190 assessed as decrease in [2,3-3H]D-alanine incorporation at 2 ug/ml; format: functional, organism-based
Staphylococcus aureus [26] = assay: Inhibition of DNA synthesis in rifamycin-resistant Staphylococcus aureus CB370 harboring rpoB H481Y mutant gene assessed as decrease in [methyl-3H]thymidine incorporation at 2 ug/ml; format: functional, organism-based
How it was run: (§2)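 Macromolecular synthesis time course in S. aureus, measuring incorporation of [methyl-3H]thymidine (DNA), [5,6-3H]uridine (RNA) or [2,3-3H]D-alanine (cell wall). At each time point, incorporation is expressed as percent of the DMSO-treated control culture. Incorporation at time zero is set to 100%.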

Staphylococcus aureus [27] = assay: Inhibition of DNA synthesis in quinolone-resistant Staphylococcus aureus CB814 harboring gyrA S84L and parC S80F mutant genes assessed as [methyl-3H]thymidine incorporation at 2 ug/ml; format: functional, organism-based; how it was run: as §2
Staphylococcus aureus [28] = assay: Inhibition of RNA synthesis in quinolone-resistant Staphylococcus aureus CB814 harboring gyrA S84L and parC S80F mutant genes assessed as [5,6-3H]uridine incorporation at 2 ug/ml; format: functional, organism-based; how it was run: as §2
Staphylococcus aureus [29] = assay: Inhibition of protein synthesis in quinolone-resistant Staphylococcus aureus CB814 harboring gyrA S84L and parC S80F mutant genes assessed as L-[3,4,5-3H]leucine incorporation at 2 ug/ml; format: functional, organism-based
How it was run: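 Time-course radiolabel incorporation in S. aureus cultures with test agent. Precursors: [methyl-3H]thymidine (DNA), [5,6-3H]uridine (RNA), L-[3,4,5-3H]leucine (protein), [2,3-3H]D-alanine (cell wall). At each time point, incorporation with agent is expressed relative to the DMSO-treated control culture as percent incorporation. Time-zero incorporation is set to 100%.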

Staphylococcus aureus [30] = assay: Inhibition of cell wall synthesis in quinolone-resistant Staphylococcus aureus CB814 harboring gyrA S84L and parC S80F mutant genes assessed as [2,3-3H]D-alanine incorporation at 2 ug/ml; format: functional, organism-based; how it was run: as §2
Staphylococcus aureus [31] = assay: Antimicrobial activity against rifampin-sensitive Staphylococcus aureus CB190 by broth microdilution method; format: functional; how it was run: as §1
Staphylococcus aureus [32] = assay: Antimicrobial activity against rifampin-sensitive Staphylococcus aureus CB190 harboring rpoB H481Y mutant gene by broth microdilution method; format: functional; how it was run: as §1
Staphylococcus aureus [33] = assay: Antimicrobial activity against rifampin-sensitive Staphylococcus aureus CB190 harboring rpoB Q468L mutant gene by broth microdilution method; format: functional; how it was run: as §1
Staphylococcus aureus [34] = assay: Antimicrobial activity against rifampin-sensitive Staphylococcus aureus CB190 harboring rpoB Q468K mutant gene by broth microdilution method; format: functional; how it was run: as §1
Staphylococcus aureus [35] = assay: Antimicrobial activity against rifampin-sensitive Staphylococcus aureus CB190 harboring rpo BH481D mutant gene by broth microdilution method; format: functional; how it was run: as §1
Staphylococcus aureus [36] = assay: Antimicrobial activity against rifampin-sensitive Staphylococcus aureus CB190 harboring rpoB H472 mutant gene by broth microdilution method; format: functional; how it was run: as §1
Staphylococcus aureus [37] = assay: Antimicrobial activity against rifampin-sensitive Staphylococcus aureus CB190 harboring rpoB D471Y mutant gene by broth microdilution method; format: functional; how it was run: as §1
Staphylococcus aureus [38] = assay: Antimicrobial activity against rifampin-sensitive Staphylococcus aureus CB190 harboring rpoB E473 mutant gene by broth microdilution method; format: functional; how it was run: as §1
Staphylococcus aureus [39] = assay: Antimicrobial activity against rifampin-sensitive Staphylococcus aureus CB190 harboring rpoB H481N mutant gene by broth microdilution method; format: functional; how it was run: as §1
Staphylococcus aureus [40] = assay: Antimicrobial activity against rifampin-sensitive Staphylococcus aureus CB190 harboring rpoB N474K mutant gene by broth microdilution method; format: functional; how it was run: as §1
Staphylococcus aureus [41] = assay: Antimicrobial activity against rifampin-sensitive Staphylococcus aureus CB190 harboring rpoB A477V mutant gene by broth microdilution method; format: functional; how it was run: as §1
Staphylococcus aureus [42] = assay: Antimicrobial activity against rifampin-sensitive Staphylococcus aureus CB190 harboring rpoB D471G mutant gene by broth microdilution method; format: functional; how it was run: as §1

Cc1c(N2CC[C@@H](N)C2)c(F)cn2c(=O)c(C(=O)O)cc(C3CC3)c12
CC50 (Staphylococcus aureus [1]): 60 nM
CC50 (Staphylococcus aureus [2]): 1100 nM
CC50 (Staphylococcus aureus [3]): 90 nM
CC50 [4]: 900 nM
MIC (Staphylococcus aureus [5]): 0.015 µg/mL (≈ 0.0434 µM)
MIC (Staphylococcus aureus [6]): 0.03 µg/mL (≈ 0.0869 µM)
MIC (Staphylococcus aureus [7]): 0.03 µg/mL (≈ 0.0869 µM)
MIC (Staphylococcus aureus [8]): 0.5 µg/mL (≈ 1.45 µM)
MIC (Staphylococcus aureus [9]): 0.015 µg/mL (≈ 0.0434 µM)
MIC (Staphylococcus aureus [10]): 0.03 µg/mL (≈ 0.0869 µM)
MIC (Staphylococcus aureus [11]): 0.03 µg/mL (≈ 0.0869 µM)
MIC (Staphylococcus aureus [12]): 0.25 µg/mL (≈ 0.724 µM)

CCBr [BROMOETHANE]
MIC (Staphylococcus aureus [13]): 2 µg/mL (≈ 18.4 µM)
MIC (Staphylococcus aureus [14]): 4 µg/mL (≈ 36.7 µM)
MIC (Staphylococcus aureus [15]): 4 µg/mL (≈ 36.7 µM)
MIC (Staphylococcus aureus [16]): 4 µg/mL (≈ 36.7 µM)
MIC (Staphylococcus aureus [17]): 4 µg/mL (≈ 36.7 µM)
MIC (Staphylococcus aureus [18]): 4 µg/mL (≈ 36.7 µM)
MIC (Staphylococcus aureus [19]): 4 µg/mL (≈ 36.7 µM)
MIC (Staphylococcus aureus [20]): 4 µg/mL (≈ 36.7 µM)

O=C(O)c1cn(C2CC2)c2cc(N3CCNCC3)c(F)cc2c1=O [CIPROFLOXACIN]
MIC (Staphylococcus aureus [13]): 8 µg/mL (≈ 24.1 µM)
MIC (Staphylococcus aureus [21]): 64 µg/mL (≈ 193 µM)
MIC (Staphylococcus aureus [14]): 0.25 µg/mL (≈ 0.754 µM)
MIC (Staphylococcus aureus [16]): 64 µg/mL (≈ 193 µM)
MIC (Staphylococcus aureus [18]): 64 µg/mL (≈ 193 µM)
MIC (Staphylococcus aureus [19]): 64 µg/mL (≈ 193 µM)
CC50 (Staphylococcus aureus [1]): 400 nM
CC50 (Staphylococcus aureus [2]): 31000 nM
CC50 (Staphylococcus aureus [3]): 4600 nM
CC50 [4]: > 150000 nM
MIC (Staphylococcus aureus [5]): 0.25 µg/mL (≈ 0.754 µM)
MIC (Staphylococcus aureus [6]): 0.25 µg/mL (≈ 0.754 µM)
MIC (Staphylococcus aureus [7]): 2 µg/mL (≈ 6.04 µM)
MIC (Staphylococcus aureus [9]): 0.25 µg/mL (≈ 0.754 µM)
MIC (Staphylococcus aureus [10]): 0.25 µg/mL (≈ 0.754 µM)
Activity (Staphylococcus aureus [22]): Active
Activity (Staphylococcus aureus [23]): Active
Activity (Staphylococcus aureus [24]): Active
Activity (Staphylococcus aureus [25]): Active
Activity (Staphylococcus aureus [26]): Active
Activity (Staphylococcus aureus [27]): inactive
Activity (Staphylococcus aureus [28]): inactive
Activity (Staphylococcus aureus [29]): inactive
Activity (Staphylococcus aureus [30]): inactive
MIC (Staphylococcus aureus [31]): 0.25 µg/mL (≈ 0.754 µM)
MIC (Staphylococcus aureus [32]): 0.25 µg/mL (≈ 0.754 µM)
MIC (Staphylococcus aureus [33]): 0.25 µg/mL (≈ 0.754 µM)
MIC (Staphylococcus aureus [34]): 0.25 µg/mL (≈ 0.754 µM)
MIC (Staphylococcus aureus [35]): 0.25 µg/mL (≈ 0.754 µM)
MIC (Staphylococcus aureus [36]): 0.25 µg/mL (≈ 0.754 µM)
MIC (Staphylococcus aureus [37]): 0.5 µg/mL (≈ 1.51 µM)
MIC (Staphylococcus aureus [38]): 0.25 µg/mL (≈ 0.754 µM)
MIC (Staphylococcus aureus [39]): 0.25 µg/mL (≈ 0.754 µM)
MIC (Staphylococcus aureus [40]): 0.25 µg/mL (≈ 0.754 µM)
MIC (Staphylococcus aureus [41]): 0.25 µg/mL (≈ 0.754 µM)
MIC (Staphylococcus aureus [42]): 0.25 µg/mL (≈ 0.754 µM)
MIC (Staphylococcus aureus [11]): 2 µg/mL (≈ 6.04 µM)
MIC (Staphylococcus aureus [20]): 2 µg/mL (≈ 6.04 µM)
